Square brackets hold non-standard residues; d marks the D form. Peptide text beside a SMILES is read from it.
Columns and labels:
[1] = Inhibitory activity against low binding affinity binding site of Bradykinin receptor in guinea pig ileum was reported.; assay type: tissue-based, Cavia porcellus
Method in brief: (§1)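 Fresh rat myometrial or guinea pig ileum membranes (0.3–0.5 mg protein) incubated 30 min at 4 °C with 0.05 nM [3H]BK and increasing peptide concentrations. Buffer: 25 mM TES pH 6.8, 1 µM captopril, 1 mM DTE, bacitracin, BSA. Samples filtered on PEI-treated GF/C and counted. High- and low-affinity IC50s from Tobler–Engel analysis; duplicates.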

[2] = Inhibitory activity against high binding affinity binding site of Bradykinin receptor in rat uterus membrane was reported.; assay type: cell membranes; method in brief: as §1
[3] = Inhibitory activity against low binding affinity binding site of Bradykinin receptor in rat uterus membrane was reported.; assay type: cell membranes; method in brief: as §1
Cavia porcellus [4] = species on record: Cavia porcellus; experiment: (§2) Antagonistic activity was evaluated in Guinea pig ileum assay.; assay type: functional; parameters: scale not given: the % may be the effect or the level left
Method in brief: (§3)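 Guinea pig terminal ileum in Tyrode at 37 °C under 0.5 g tension, isotonic recording. Analog added 5 min before a cumulative BK dose–response curve (maximum at 0.3 µM BK). pA2 is the negative log of the antagonist concentration that reduces the effect of a double BK dose to that of a single dose. Means of 3–7 determinations.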

Cavia porcellus [5] = species on record: Cavia porcellus; experiment: Antagonistic activity was evaluated in Guinea pig lung strip assay.; assay type: functional; parameters: scale not given: the % may be the effect or the level left
Method in brief: (§4)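 Lower-lobe lung strips (2–3 mm) from guinea pigs (400–600 g) in Krebs–Henseleit at 37 °C under 1 g load, with isometric tension recorded. After 1 h equilibration, peptide was given 5 min before an ED50 dose of BK. Cumulative BK curves covered 0.01–10 µM. pA2 by the van Rossum method.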

Rattus norvegicus [6] = species on record: Rattus norvegicus; experiment: Agonistic activity was evaluated in Estrus Rat Uterus Assay; assay type: functional
Method in brief: (§5)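 Uteri from female Wistar rats (180–200 g) given diethylstilbestrol 100 µg/kg sc 16 h before use. Distal horns held in de Jalon solution at 28 °C under 0.5 g resting tension, with isotonic contractions recorded. BK was dosed every 4 min and left in the bath 45 s. Agonist activity by Schild 4-point method, expressed as percent of BK activity.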

[7] = Selectivity for rat uterus is expressed as the ratio RUT/GPI; assay type: functional
Method in brief: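 Ratio of agonist activity (percent of BK) in estrus rat uterus to that in guinea pig ileum, both from isotonic contraction assays using the Schild 4-point method.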

[8] = Inhibitory activity against high affinity binding site of Bradykinin receptor in guinea pig ileum was reported.; assay type: tissue-based; conditions: Cavia porcellus; method in brief: as §1
[9] = Inhibitory activity against low affinity binding site of Bradykinin receptor in guinea pig ileum; assay type: tissue-based; conditions: Cavia porcellus; method in brief: as §1
[10] = Inhibitory activity against high affinity binding site of Bradykinin receptor in rat uterus membrane was reported.; assay type: cell membranes; method in brief: as §1
[11] = Inhibitory activity against low affinity binding site of Bradykinin receptor in rat uterus membrane was reported.; assay type: cell membranes; method in brief: as §1
Cavia porcellus [12] = species on record: Cavia porcellus; experiment: Antagonistic activity expressed as pA2 in Guinea pig lung strip assay.; assay type: functional; conditions: read-out: pA2 (converted); method in brief: as §4
Cavia porcellus [13] = species on record: Cavia porcellus; experiment: as §2; assay type: functional, organism-based; conditions: read-out: pA2 (converted); method in brief: as §3
Cavia porcellus [14] = species on record: Cavia porcellus; experiment: Agonistic activity against selectivity for smooth muscle contraction in guinea pig ileum.; assay type: functional, Muscle tissue
Method in brief: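 Isolated terminal ileum (1.5 cm) from guinea pigs fasted 16 h, in Tyrode at 37 °C. Isotonic contractions recorded under 0.5 g resting tension. Agonist activity measured by Schild 4-point method against BK doses of 1 and 2 nM, expressed as percent of BK activity.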

Rattus norvegicus [15] = species on record: Rattus norvegicus; experiment: Agonistic activity against selectivity for smooth muscle contraction in rat uterus.; assay type: functional, Muscle tissue; method in brief: as §5
Rattus norvegicus [16] = species on record: Rattus norvegicus; experiment: Compound was tested for agonist activity for contraction of rat uterus, the negative logarithm of ED50 (pD2) was estimated.
Cavia porcellus [17] = species on record: Cavia porcellus; experiment: Compound was tested for agonist activity for contraction of guinea pig ileum; the negative logarithm of ED50 (pD2) was estimated.

## CN(C(=O)[C@H](CO)NC(=O)[C@H](Cc1cccs1)NC(=O)CNC(=O)[C@@H]1CC(O)CN1C(=O)[C@@H]1CCCN1C(=O)[C@@H](N)CCCN=C(N)N)[C@H](Cc1ccccc1)C(=O)N[C@@H](Cc1ccccc1)C(=O)N[C@@H](CCCN=C(N)N)C(=O)O (stereo partly drawn)
[1]
  IC50: 29 nM
[2]
  IC50: 0.49 nM
[3]
  IC50: 65 nM
Cavia porcellus [4]
  Activity: 0.02%
Cavia porcellus [5]
  Activity: 0.04%
Rattus norvegicus [6]
  Activity: 89%
[7]
  Ratio: 4000

## CN(C(=O)[C@@H](N)CCCN=C(N)N)[C@@H](Cc1ccccc1)C(=O)N1CCC[C@H]1C(=O)NCC(=O)N[C@@H](Cc1ccccc1)C(=O)N[C@@H](CO)C(=O)N1CCC[C@H]1C(=O)N[C@@H](Cc1ccccc1)C(=O)N[C@@H](CCCN=C(N)N)C(=O)O
[8]
  IC50: 1 nM
[9]
  IC50: 25 nM
[10]
  IC50: 3.5 nM
[11]
  IC50: 232 nM
Cavia porcellus [4]
  Activity: 4%
Cavia porcellus [5]
  Activity: 1.4%
Cavia porcellus [12]
  Kb: 2570 nM
Rattus norvegicus [6]
  Activity: 35%

## NC(N)=NCCC[C@H](NC(=O)[C@H](Cc1ccccc1)NC(=O)[C@@H](Cc1ccccc1)NC(=O)[C@H](CO)NC(=O)[C@H](Cc1ccccc1)NC(=O)CNC(=O)[C@@H]1CCCN1C(=O)[C@@H]1CCCN1C(=O)[C@@H](N)CCCN=C(N)N)C(=O)O (H-RPPGFS[dF]FR-OH)
[1]
  IC50: 14 nM
[2]
  IC50: 6.6 nM
[3]
  IC50: 3.5 nM
Cavia porcellus [5]
  Activity: 0.9%
Cavia porcellus [13]
  Kb: 2750 nM
Rattus norvegicus [6]
  Activity: 1.7%

## H-RPPGFSPFR-OH [BRADYKININ]
[8]
  IC50: 0.01 nM
[9]
  IC50: 1.75 nM
[10]
  IC50: 0.01 nM
[11]
  IC50: 1 nM
Cavia porcellus [14]
  Activity: 100%
Cavia porcellus [4]
  Activity: 100%
Cavia porcellus [5]
  Activity: 100%
Rattus norvegicus [15]
  Activity: 100%
Rattus norvegicus [6]
  Activity: 100%
[7]
  Ratio: 1
Rattus norvegicus [16]
  pD2: 7.9
Cavia porcellus [17]
  pD2: 7.4
